The record followed here is ChEMBL document CHEMBL2396553, “C3'-endo-puckered pyrrolidine containing PNA has favorable geometry for RNA binding: novel ethano locked PNA (ethano-PNA)” (Bioorg Med Chem, 2013).

Each structure is given as a SMILES string. Calls of active or inactive are those of the source. The calls are words filed in the database; no cut-off is given here.

The subject of experiment [1] is Nucleic Acid. The experiment is described as follows: Binding affinity to 5'-UGGAGUGAGACAAUGGUG mismatch RNA (unknown origin) assessed as melting temperature at 10 mM by UV-thermal denaturation assay. The experiment is classed as nucleic-acid assay. To be noted: 10 mM NaCl. A digest of the protocol:
(§1)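 Each strand 1 µM (concentrations from nucleobase molar extinction coefficients) in 10 mM sodium phosphate pH 7.0 with 10 or 100 mM NaCl. Annealed 90 °C for 5 min, slow-cooled to room temperature then 0 °C. Absorbance at 260 nm followed from 10 to 85 °C at 0.5 °C/min. Tm taken from first-derivative curves. At least three runs, accurate within 0.3 °C.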

The nature of experiment [2]: Binding affinity to 5'-TGGAGTGTGACAATGGTG cDNA (unknown origin) at 1 uM by circular dichroism analysis. A digest of the protocol:
(§2)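 CD spectra of 1 µM complexes in 10 mM sodium phosphate pH 7.0 with 10 mM NaCl, annealed 90 °C for 5 min and slow-cooled to room temperature. Recorded at room temperature from 320 to 210 nm at 100 nm/min in a 1 cm path cuvette. At least 8 scans averaged.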
A general note: Circular dichroism is widely used to follow secondary structure.

Experiment [3] deals with Nucleic Acid. The experiment is described as follows: Binding affinity to 5'-TGGAGTGTGACAATGGTG cDNA (unknown origin) assessed as melting temperature at 10 mM by UV-thermal denaturation assay. The experiment is classed as nucleic-acid assay. To be noted: 10 mM NaCl. A digest of the protocol:
as §1

For experiment [4], the system named is Nucleic Acid. In words: Binding affinity to 5'-TGGAGTGTGACAATGGTG cDNA (unknown origin) assessed as melting temperature at 100 mM by UV-thermal denaturation assay. The settings on record: 100 mM NaCl. The experiment is classed as nucleic-acid assay. A digest of the protocol:
as §1

Experiment [5] is described as follows: Binding affinity to 5'-UGGAGUGUGACAAUGGUG RNA (unknown origin) at 1 uM by circular dichroism analysis. A digest of the protocol:
as §2

In experiment [6] the test system is Nucleic Acid. In words: Binding affinity to 5'-UGGAGUGAGACAAUGGUG mismatch RNA (unknown origin) assessed as melting temperature at 100 mM by UV-thermal denaturation assay. The experiment is classed as nucleic-acid assay. The settings on record: 100 mM NaCl. A digest of the protocol:
as §1

Experiment [7] concerns Nucleic Acid. The experiment is described as follows: Binding affinity to 5'-UGGAGUGUGACAAUGGUG RNA (unknown origin) assessed as melting temperature at 100 mM by UV-thermal denaturation assay. The experiment is classed as nucleic-acid assay. To be noted: 100 mM NaCl. A digest of the protocol: as §1
Experiment [8] concerns Nucleic Acid. In words: Binding affinity to 5'-UGGAGUGUGACAAUGGUG RNA (unknown origin) assessed as melting temperature at 10 mM by UV-thermal denaturation assay. The experiment is classed as nucleic-acid assay. To be noted: 10 mM NaCl. A digest of the protocol: as §1

`Cc1cn(CC(=O)N(CCNC(=O)CN(CCNC(=O)CN(CCNC(=O)CN(CCNC(=O)CN(CCNC(=O)CN(CCN)C(=O)Cn2ccc(N)nc2=O)C(=O)Cn2cnc3c(N)ncnc32)C(=O)Cn2cc(C)c(=O)[nH]c2=O)C(=O)Cn2cc(C)c(=O)[nH]c2=O)C(=O)Cn2cnc3c(=O)[nH]c(N)nc32)CC(=O)NCCN(CC(=O)NCCN(CC(=O)NCCN(CC(=O)NCCN(CC(=O)NCCN(CC(=O)NCCN(CC(=O)N[C@@H](CCCCN)C(N)=O)C(=O)Cn2cc(C)c(=O)[nH]c2=O)C(=O)Cn2ccc(N)nc2=O)C(=O)Cn2cnc3c(N)ncnc32)C(=O)Cn2ccc(N)nc2=O)C(=O)Cn2cnc3c(N)ncnc32)C(=O)Cn2ccc(N)nc2=O)c(=O)[nH]c1=O`: the midpoint of thermal melting (Tm) (commonly the temperature at the midpoint of the melting transition) in the experiment with Nucleic Acid [1] amounted to 55.1 °C; in the experiment with Nucleic Acid [3] it was 64.6 °C; in the experiment on Nucleic Acid [4] it was 60.1 °C; in the experiment with Nucleic Acid [6] it was 53 °C; in the experiment on Nucleic Acid [7], 63.7 °C; in the experiment on Nucleic Acid [8], 66.1 °C. The result in experiment [2] and in experiment [5] was Active.

Regarding `Cc1cn(CC(=O)N(CCNC(=O)CN(CCNC(=O)CN(CCN)C(=O)Cn2ccc(N)nc2=O)C(=O)Cn2cnc3c(N)ncnc32)CC(=O)NCCN(CC(=O)NCCN(CC(=O)N2CC[C@H](N(CC(=O)NCCN(CC(=O)NCCN(CC(=O)NCCN(CC(=O)NCCN(CC(=O)NCCN(CC(=O)NCCN(CC(=O)N[C@@H](CCCCN)C(N)=O)C(=O)Cn3cc(C)c(=O)[nH]c3=O)C(=O)Cn3ccc(N)nc3=O)C(=O)Cn3cnc4c(N)ncnc43)C(=O)Cn3ccc(N)nc3=O)C(=O)Cn3cnc4c(N)ncnc43)C(=O)Cn3ccc(N)nc3=O)C(=O)Cn3cc(C)c(=O)[nH]c3=O)C2)C(=O)Cn2cnc3c(=O)[nH]c(N)nc32)C(=O)Cn2cc(C)c(=O)[nH]c2=O)c(=O)[nH]c1=O`, the Tm with Nucleic Acid [1] turned out to be 45.4 °C; in the experiment on Nucleic Acid [3] it was 49.7 °C; in the experiment on Nucleic Acid [4], 46.2 °C; with Nucleic Acid [6] it was 42.2 °C; in the experiment with Nucleic Acid [7] it was 52.3 °C; with Nucleic Acid [8], 59.4 °C. The outcome in experiment [2] and in experiment [5] was Active.

`Cc1cn(CC(=O)N(CCNC(=O)CN(CCNC(=O)CN(CCNC(=O)CN(C(=O)Cn2cc(C)c(=O)[nH]c2=O)[C@H]2C[C@@H](CNC(=N)N)N(C(=O)CN(CCNC(=O)CN(CCN)C(=O)Cn3ccc(N)nc3=O)C(=O)Cn3cnc4c(N)ncnc43)C2)C(=O)Cn2cc(C)c(=O)[nH]c2=O)C(=O)Cn2cnc3c(=O)[nH]c(N)nc32)CC(=O)NCCN(CC(=O)NCCN(CC(=O)NCCN(CC(=O)NCCN(CC(=O)NCCN(CC(=O)NCCN(CC(=O)N[C@@H](CCCCN)C(N)=O)C(=O)Cn2cc(C)c(=O)[nH]c2=O)C(=O)Cn2ccc(N)nc2=O)C(=O)Cn2cnc3c(N)ncnc32)C(=O)Cn2ccc(N)nc2=O)C(=O)Cn2cnc3c(N)ncnc32)C(=O)Cn2ccc(N)nc2=O)c(=O)[nH]c1=O`: the Tm is 53.6 °C with Nucleic Acid [1]; 60.6 °C in the experiment with Nucleic Acid [3]; 56.3 °C with Nucleic Acid [4]; 46.8 °C with Nucleic Acid [6]; 60.7 °C in the experiment on Nucleic Acid [7]; 68.1 °C in the experiment on Nucleic Acid [8]. The outcome in experiment [2] and in experiment [5] was Active.

For the compound `Cc1cn(CC(=O)N(CCNC(=O)CN(CCNC(=O)CN(CCN)C(=O)Cn2ccc(N)nc2=O)C(=O)Cn2cnc3c(N)ncnc32)CC(=O)NCCN(CC(=O)NCCN(CC(=O)N2C[C@@H](N(CC(=O)NCCN(CC(=O)NCCN(CC(=O)NCCN(CC(=O)NCCN(CC(=O)NCCN(CC(=O)NCCN(CC(=O)N[C@@H](CCCCN)C(N)=O)C(=O)Cn3cc(C)c(=O)[nH]c3=O)C(=O)Cn3ccc(N)nc3=O)C(=O)Cn3cnc4c(N)ncnc43)C(=O)Cn3ccc(N)nc3=O)C(=O)Cn3cnc4c(N)ncnc43)C(=O)Cn3ccc(N)nc3=O)C(=O)Cn3cc(C)c(=O)[nH]c3=O)C[C@H]2CNC(=N)N)C(=O)Cn2cnc3c(=O)[nH]c(N)nc32)C(=O)Cn2cc(C)c(=O)[nH]c2=O)c(=O)[nH]c1=O`, the Tm in the experiment with Nucleic Acid [1] worked out at 47.1 °C; in the experiment with Nucleic Acid [3], 53.7 °C; in the experiment with Nucleic Acid [4] it was 48.8 °C; in the experiment with Nucleic Acid [6] it was 46.3 °C; with Nucleic Acid [7], 59.4 °C; in the experiment with Nucleic Acid [8] it was 62.7 °C. Moreover, the result in experiment [2] and in experiment [5] was Active.

`Cc1cn(CC(=O)N(CCNC(=O)CN(CCNC(=O)CN(CCNC(=O)CN(C(=O)Cn2cc(C)c(=O)[nH]c2=O)[C@H]2CCN(C(=O)CN(CCNC(=O)CN(CCN)C(=O)Cn3ccc(N)nc3=O)C(=O)Cn3cnc4c(N)ncnc43)C2)C(=O)Cn2cc(C)c(=O)[nH]c2=O)C(=O)Cn2cnc3c(=O)[nH]c(N)nc32)CC(=O)NCCN(CC(=O)NCCN(CC(=O)NCCN(CC(=O)NCCN(CC(=O)NCCN(CC(=O)NCCN(CC(=O)N[C@@H](CCCCN)C(N)=O)C(=O)Cn2cc(C)c(=O)[nH]c2=O)C(=O)Cn2ccc(N)nc2=O)C(=O)Cn2cnc3c(N)ncnc32)C(=O)Cn2ccc(N)nc2=O)C(=O)Cn2cnc3c(N)ncnc32)C(=O)Cn2ccc(N)nc2=O)c(=O)[nH]c1=O`: the Tm in the experiment with Nucleic Acid [1] amounted to 50.8 °C; with Nucleic Acid [3] it was 55.8 °C; in the experiment with Nucleic Acid [4], 50 °C; in the experiment on Nucleic Acid [6], 43.3 °C; in the experiment with Nucleic Acid [7], 59.9 °C; in the experiment on Nucleic Acid [8], 65.5 °C. Moreover, the outcome in experiment [2] and in experiment [5] was Active.

Regarding `Cc1cn(CC(=O)N(CCNC(=O)CN(CCNC(=O)CN(CCN)C(=O)Cn2ccc(N)nc2=O)C(=O)Cn2cnc3c(N)ncnc32)CC(=O)NCCN(CC(=O)NCCN(CC(=O)N2C[C@@H](N(CC(=O)NCCN(CC(=O)NCCN(CC(=O)NCCN(CC(=O)NCCN(CC(=O)NCCN(CC(=O)NCCN(CC(=O)N[C@@H](CCCCN)C(N)=O)C(=O)Cn3cc(C)c(=O)[nH]c3=O)C(=O)Cn3ccc(N)nc3=O)C(=O)Cn3cnc4c(N)ncnc43)C(=O)Cn3ccc(N)nc3=O)C(=O)Cn3cnc4c(N)ncnc43)C(=O)Cn3ccc(N)nc3=O)C(=O)Cn3cc(C)c(=O)[nH]c3=O)C[C@H]2CN)C(=O)Cn2cnc3c(=O)[nH]c(N)nc32)C(=O)Cn2cc(C)c(=O)[nH]c2=O)c(=O)[nH]c1=O`, the Tm amounted to 46.7 °C with Nucleic Acid [1]; 51.8 °C in the experiment with Nucleic Acid [3]; 46.6 °C in the experiment with Nucleic Acid [4]; 44.7 °C with Nucleic Acid [6]; 57.2 °C in the experiment with Nucleic Acid [7]; 60.4 °C in the experiment on Nucleic Acid [8]. The outcome in experiment [2] and in experiment [5] was Active.

`Cc1cn(CC(=O)N(CCNC(=O)CN(CCNC(=O)CN(CCNC(=O)CN(C(=O)Cn2cc(C)c(=O)[nH]c2=O)[C@H]2C[C@@H](CN)N(C(=O)CN(CCNC(=O)CN(CCN)C(=O)Cn3ccc(N)nc3=O)C(=O)Cn3cnc4c(N)ncnc43)C2)C(=O)Cn2cc(C)c(=O)[nH]c2=O)C(=O)Cn2cnc3c(=O)[nH]c(N)nc32)CC(=O)NCCN(CC(=O)NCCN(CC(=O)NCCN(CC(=O)NCCN(CC(=O)NCCN(CC(=O)NCCN(CC(=O)N[C@@H](CCCCN)C(N)=O)C(=O)Cn2cc(C)c(=O)[nH]c2=O)C(=O)Cn2ccc(N)nc2=O)C(=O)Cn2cnc3c(N)ncnc32)C(=O)Cn2ccc(N)nc2=O)C(=O)Cn2cnc3c(N)ncnc32)C(=O)Cn2ccc(N)nc2=O)c(=O)[nH]c1=O`: the Tm is 51.8 °C in the experiment on Nucleic Acid [1]; 57.1 °C with Nucleic Acid [3]; 53.8 °C with Nucleic Acid [4]; 45.7 °C in the experiment with Nucleic Acid [6]; 60.1 °C in the experiment on Nucleic Acid [7]; 66.3 °C in the experiment with Nucleic Acid [8]. In addition, the outcome in experiment [2] and in experiment [5] was Active.
